Columns and labels:
[1] = tested on: NIH3T3; assay: Mitogen-induced cell proliferation assay to evaluate the antiproliferative effect in NIH 3T3 cells; assay type: functional, cell-based; conditions: Mus musculus
In short: (§1)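 NIH 3T3 mouse fibroblasts given a mitogenic stimulus (e.g. PDGF or bFGF) for 10 h, then [3H]thymidine added. Cultured a further 21 h at 37 C, 5% CO2, then washed four times with DME. Acid-precipitable radioactivity extracted with cold 10% TCA, neutralized with 0.3 N NaOH, and counted by scintillation.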

[2] = tested on: NIH3T3; assay: Percent inhibition at 10 uM determined against mouse NIH 3T3 cells; assay type: functional; in short: as §1
[3] = tested on: NCI-H460; assay: Effect of 25 uM compound on NCI-H460 non-small cell lung cancer cells cycle progression in G2M phase by flow cytometry; assay type: functional, Homo sapiens
In short: (§2)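 NCI-H460 cells serum-starved 56 h, then released into complete medium containing compound (25 or 50 uM) or 0.1% DMSO vehicle for 16 h. Harvested, washed in cold PBS, fixed in 70% ethanol at 4 C for at least 4 h. Treated with ribonuclease and propidium iodide 30 min at 37 C. DNA content read by flow cytometry; percent of cells in G0-G1, S and G2-M.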

[4] = tested on: NCI-H460; assay: Effect of 50 uM compound on NCI-H460 non-small cell lung cancer cells cycle progression in S phase by flow cytometry; assay type: functional, Homo sapiens; in short: as §2
[5] = tested on: NCI-H460; assay: Effect of 50 uM compound on NCI-H460 non-small cell lung cancer cells cycle progression in G2-M phase by flow cytometry; assay type: functional, Homo sapiens; in short: as §2
[6] = tested on: NCI-H460; assay: Effect of 50 uM compound on NCI-H460 non-small cell lung cancer cells cycle progression in G0G1 phase by flow cytometry; assay type: functional, Homo sapiens; in short: as §2
[7] = tested on: NCI-H460; assay: Effect of 25 uM compound on NCI-H460 non-small cell lung cancer cells cycle progression in G0G1 phase by flow cytometry; assay type: functional, Homo sapiens; in short: as §2
[8] = tested on: NCI-H460; assay: Effect of 25 uM compound on NCI-H460 non-small cell lung cancer cells cycle progression in S phase by flow cytometry; assay type: functional, Homo sapiens; in short: as §2

| Compound | IC50 [1] | also measured |
| --- | --- | --- |
| OC(c1ccccc1)(c1ccccc1)c1ccccc1Cl | 2.1 µM | – |
| OC(c1ccccc1)(c1ccc(Br)cc1)c1ccc(Br)cc1 | 0.5 µM | – |
| OC(c1ccccc1)(c1ccccc1)C1CCCCC1 | 9.5 µM | – |
| N#CC(c1ccccc1)(c1ccccc1)C1CCCCC1 | 0.9 µM | – |
| CCOC(=O)C(c1ccccc1)(c1ccccc1)N1CCCCC1 | 2.2 µM | – |
| CCOC(c1ccccc1)(c1ccccc1)c1ccc(-c2ccccc2)cc1 | 2.2 µM | inhibition at 10 µM [2]: 99% |
| OC(Cc1ccccc1)(c1ccccc1)c1ccccc1 | 0.4 µM | Cell [3]: 8.57%; inhibition at 10 µM [2]: 98%; Cell [4]: 25.09%; Cell [5]: 5%; Cell [6]: 69.91%; Cell [7]: 46.8%; Cell [8]: 44.63% |
| OC(c1ccccc1)(c1ccccc1)c1ccc(Cl)cc1 | 0.8 µM | – |
| N#CC(c1ccccc1)(c1ccccc1)c1ccccc1Cl | 2.2 µM | – |
| OC(c1ccccc1)(c1ccccc1)c1cccc2ccccc12 | 1.6 µM | – |
| Oc1ccccc1C(O)(c1ccccc1)c1ccccc1Cl (stereo not given) | 1 µM | inhibition at 10 µM [2]: 99% |
| Nc1ccc(C(O)(c2ccc(N)cc2)c2ccc(N)cc2)cc1 | 0.2 µM | – |
| OC(c1ccccc1)(c1ccccc1)c1ccc(C(F)(F)F)cc1 | 3.1 µM | – |
| O=C(O)CC(c1ccccc1)(c1ccccc1)c1ccccc1Cl | 1.2 µM | – |
| N#CC(c1ccccc1)(c1ccccc1)c1ccc([N+](=O)[O-])cc1 | 1.7 µM | – |
| Cc1ccc(C(O)(c2ccc(C)cc2)c2ccc(C)cc2)cc1 | 3 µM | – |
| O=[N+]([O-])c1ccc(C(O)(c2ccccc2)c2ccccc2)c(Cl)c1 | 0.3 µM | inhibition at 10 µM [2]: 94% |
| Clc1ccccc1C(c1ccccc1)c1ccccc1 [2-CHLOROPHENYL-BISPHENYLMETHANE(MAJOR)] | 3.9 µM | – |
| OC(c1ccccc1)(c1ccccc1)c1ccccc1 [TRIPHENYLMETHANOL] | 2 µM | inhibition at 10 µM [2]: 99% |

— ChEMBL document CHEMBL1146825, “Triaryl methane derivatives as antiproliferative agents” (Bioorg Med Chem Lett, 2004)
